In ChEMBL document CHEMBL4732230, “Design, synthesis, and biological evaluation of 4-benzoylamino-1H-pyrazole-3-carboxamide derivatives as potent CDK2 inhibitors” (Eur J Med Chem, 2021):
One block for each compound: values may come before it. Calls of active or inactive are those of the source. No cut-off for these calls is given here.

Experiments:
[1] = biological target: Cyclin-dependent kinase 1/cyclin B1 (Homo sapiens, UniProt P06493); format: protein-complex assay
CDK2/Cyclin A2 = CDK2/Cyclin A2 (Homo sapiens, UniProt P24941); experiment: Inhibition of CDK2/cyclin A2 (unknown origin) using FAM-labeled peptide and ATP as substrate preincubated for 10 mins followed by substrate addition by mobility shift assay; format: protein-complex assay
A2058 [2] = experiment: Antiproliferative activity against human A2058 cells assessed as reduction in cell viability measured after 96 hrs by Celltiter-Glo luminescent assay; format: functional, cell-based; details: A2058, 96 h
In short: (§1)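 Cells in DMEM (A2058, MRC5) or RPMI 1640 (MV4-11), each with 10% fetal bovine serum and 1% penicillin/streptomycin. Cells were plated in 96-well plates and exposed to serially concentrated compound for 96 h, with DMSO as control. Viability was read by CellTiter-Glo luminescence and IC50 derived.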

A2058 [3] = experiment: Induction of apoptosis in human A2058 cells assessed as upregulation of cleaved PARP level after 24 hrs by immunoblot analysis; format: functional, cell-based; details: dose 0.1875-1.5 µM
In short: (§2)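 A2058 cells treated with compound for 24 h and lysed. Lysates were run on 8% or 10% SDS-PAGE and transferred to nitrocellulose, then blocked in 5% milk/TBST for 60 min. Blots were probed overnight at 4 °C for cleaved caspase-3 or cleaved PARP, then with HRP secondary at 1:10,000 for 1 h. Detection was by ECL, with tubulin as loading control.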

[4] = biological target: Cyclin-dependent kinase 2 (Homo sapiens) (UniProt P24941); experiment: Inhibition of CDK2 in human MV4-11 cells assessed as reduction in Rb phosphorylation at Ser780 at 0.375 to 6 uM by immunoblot analysis; format: cell-based; details: dose 0.375-6 µM, time lower […], time upper 48.0 hrs, TDE = time-dependent effect
In short: (§3)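 MV4-11 cells treated with compound for 24 h or 48 h. Lysates were separated on 8% or 10% SDS-PAGE and transferred to nitrocellulose. Membranes were immunoblotted for phospho-Rb Ser780, phospho-Rb Ser807/811 and total Rb, with β-actin as loading control. Detection used HRP secondary at 1:10,000 and ECL.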

A2058 [5] = experiment: Induction of cell cycle arrest in human A2058 cells assessed as accumulation at G2 phase at 0.2 uM after 24 hrs by propidium iodide/RNase staining based flow cytometric analysis (reference value: 21.19 %); format: functional
A2058 [6] = experiment: Induction of cell cycle arrest in human A2058 cells assessed as accumulation at S phase at 0.4 uM after 24 hrs by propidium iodide/RNase staining based flow cytometric analysis (reference value: 30.76 %); format: functional
A2058 [7] = experiment: Induction of cell cycle arrest in human A2058 cells assessed as accumulation at G2 phase at 0.4 uM after 24 hrs by propidium iodide/RNase staining based flow cytometric analysis (reference value: 21.19 %); format: functional
A2058 [8] = experiment: Induction of apoptosis in human A2058 cells assessed as late apoptotic cells at 1 uM measured after 48 hrs by Annexin V-FITC/propidium iodide staining based flow cytometry (reference value: 1.85 %); format: functional
[9] = biological target: Cyclin-dependent kinase 2 (Homo sapiens) (UniProt P24941); experiment: Inhibition of CDK2 in human MV4-11 cells assessed as reduction in Rb phosphorylation at Ser807/811 at 0.375 to 6 uM by immunoblot analysis; format: cell-based; details: dose 0.375-6 µM, time lower […], time upper 48.0 hrs, TDE = time-dependent effect
In short: as §3

CDK4/Cyclin D3 = CDK4/Cyclin D3 (Homo sapiens, UniProt P11802); experiment: Inhibition of CDK4/cyclin D3 (unknown origin) using FAM-labeled peptide and ATP as substrate preincubated for 10 mins followed by substrate addition by mobility shift assay; format: protein-complex assay
A2058 [10] = experiment: Induction of apoptosis in human A2058 cells assessed as viable cells at 0.2 uM measured after 48 hrs by Annexin V-FITC/propidium iodide staining based flow cytometry (reference value: 94.6 %); format: functional; details: read-out: Activity
A2058 [11] = experiment: Induction of apoptosis in human A2058 cells assessed as late apoptotic cells at 0.4 uM measured after 48 hrs by Annexin V-FITC/propidium iodide staining based flow cytometry (reference value: 1.85 %); format: functional
CDK12/Cyclin K = CDK12/Cyclin K (Homo sapiens, UniProt Q9NYV4); experiment: Inhibition of CDK12/cyclin K (unknown origin) using FAM-labeled peptide and ATP as substrate preincubated for 10 mins followed by substrate addition by mobility shift assay; format: protein-complex assay
In short: (§4)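 Mobility shift assay in 50 mM HEPES pH 7.5 with 0.0015% Brij-35. Kinase was added to serially diluted compound in 10% DMSO and held 10 min at room temperature. FAM-labeled peptide and ATP were then added and the mixture incubated at 28 °C for the specified time. Reactions were stopped with EDTA-containing buffer.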

A2058 [12] = experiment: Induction of apoptosis in human A2058 cells assessed as early apoptotic cells at 0.4 uM measured after 48 hrs by Annexin V-FITC/propidium iodide staining based flow cytometry (reference value: 3.13 %); format: functional
A2058 [13] = experiment: Induction of cell cycle arrest in human A2058 cells assessed as accumulation at G1 phase at 0.4 uM after 24 hrs by propidium iodide/RNase staining based flow cytometric analysis (reference value: 48.05 %); format: functional
A2058 [14] = experiment: Induction of cell cycle arrest in human A2058 cells assessed as accumulation at S phase at 0.2 uM after 24 hrs by propidium iodide/RNase staining based flow cytometric analysis (reference value: 30.76 %); format: functional
[15] = biological target: Cyclin-dependent kinase 2 (Homo sapiens) (UniProt P24941); experiment: Inhibition of CDK2 in human MV4-11 cells assessed as downregulation of Mcl-1 expression at 0.1875 to 3 uM after 24 hrs by immunoblot analysis; format: cell-based; details: dose 0.1875-3 µM
In short: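 MV4-11 cells exposed to compound for 24 h. Lysates were resolved by 8% or 10% SDS-PAGE and blotted to nitrocellulose. Blots were probed with anti-Mcl-1 overnight at 4 °C, then HRP secondary at 1:10,000. Bands were developed by ECL, with GAPDH as loading control.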

A2058 [16] = experiment: Induction of apoptosis in human A2058 cells assessed as necrotic cells at 0.4 uM measured after 48 hrs by Annexin V-FITC/propidium iodide staining based flow cytometry (reference value: 0.37 %); format: functional
CDK7/Cyclin H/MNAT1 = CDK7/Cyclin H/MNAT1 (Homo sapiens, UniProt P50613); experiment: Inhibition of CDK7/cyclinH/MAT1 (unknown origin) using FAM-labeled peptide and ATP as substrate preincubated for 10 mins followed by substrate addition by mobility shift assay; format: protein-complex assay
In short: as §4

[17] = biological target: Cyclin-dependent kinase 2 (Homo sapiens) (UniProt P24941); experiment: Inhibition of CDK2 in human A2058 cells assessed as downregulation of Mcl-1 expression at 0.1875 to 1.5 uM after 24 hrs by immunoblot analysis; format: cell-based; details: dose 0.1875-1.5 µM
[18] = biological target: Cyclin-dependent kinase 2 (Homo sapiens) (UniProt P24941); experiment: Inhibition of CDK2 in human MV4-11 cells assessed as reduction in Rb phosphorylation at Ser807/811 after 24 to 48 hrs by immunoblot analysis; format: cell-based; details: dose 0.375-6 µM, time lower […], time upper 48.0 hrs
In short: as §3

CDK3/Cyclin E = CDK3/Cyclin E (Homo sapiens, UniProt Q00526); experiment: Inhibition of CDK3/cyclin E1 (unknown origin) using FAM-labeled peptide and ATP as substrate preincubated for 10 mins followed by substrate addition by mobility shift assay; format: protein-complex assay
In short: as §4

[19] = Cytotoxicity against human LX2 cells assessed as inhibition of cell growth at 100 uM measured after 96 hrs by Celltiter-Glo luminescent assay; format: cell-based
In short: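 LX2 cells grown in DMEM with 10% fetal bovine serum and 1% penicillin/streptomycin, plated in 96-well plates. They were treated with compound at […] or DMSO control for 96 h. Viability was read by CellTiter-Glo luminescence and expressed as percent inhibition.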

A2058 [20] = experiment: Induction of cell cycle arrest in human A2058 cells assessed as accumulation at G1 phase at 0.2 uM after 24 hrs by propidium iodide/RNase staining based flow cytometric analysis (reference value: 48.05 %); format: functional
A2058 [21] = experiment: Induction of apoptosis in human A2058 cells assessed as viable cells at 1 uM measured after 48 hrs by Annexin V-FITC/propidium iodide staining based flow cytometry (reference value: 94.6 %); format: functional; details: read-out: Activity
A2058 [22] = experiment: Induction of apoptosis in human A2058 cells assessed as late apoptotic cells at 0.2 uM measured after 48 hrs by Annexin V-FITC/propidium iodide staining based flow cytometry (reference value: 1.85 %); format: functional
A2058 [23] = experiment: Induction of apoptosis in human A2058 cells assessed as early apoptotic cells at 1 uM measured after 48 hrs by Annexin V-FITC/propidium iodide staining based flow cytometry (reference value: 3.13 %); format: functional
CDK9/cyclin T1 = CDK9/cyclin T1 (Homo sapiens, UniProt P50750); experiment: Inhibition of CDK9/cyclin T1 (unknown origin) using FAM-labeled peptide and ATP as substrate preincubated for 10 mins followed by substrate addition by mobility shift assay; format: protein-complex assay
MRC5 = experiment: Cytotoxicity against human MRC5 cells assessed as reduction in cell viability measured after 96 hrs by Celltiter-Glo luminescent assay; format: cell-based; details: MRC5, 96 h
In short: as §1

A2058 [24] = experiment: Induction of apoptosis in human A2058 cells assessed as upregulation of cleaved caspase-3 level after 24 hrs by immunoblot analysis; format: functional, cell-based; details: dose 0.1875-1.5 µM
In short: as §2

[25] = biological target: Cyclin-dependent kinase 2 (Homo sapiens) (UniProt P24941); experiment: Inhibition of CDK2 in human MV4-11 cells assessed as reduction in Rb phosphorylation at Ser780 after 24 to 48 hrs by immunoblot analysis; format: cell-based; details: dose 0.375-6 µM, time lower […], time upper 48.0 hrs
In short: as §3

A2058 [26] = experiment: Induction of apoptosis in human A2058 cells assessed as viable cells at 0.4 uM measured after 48 hrs by Annexin V-FITC/propidium iodide staining based flow cytometry (reference value: 94.6 %); format: functional; details: read-out: Activity
MV4-11 = experiment: Antiproliferative activity against human MV4-11 cells assessed as reduction in cell viability measured after 96 hrs by Celltiter-Glo luminescent assay; format: functional, cell-based; details: MV4-11, 96 h
In short: as §1

A2058 [27] = experiment: Induction of apoptosis in human A2058 cells assessed as necrotic cells at 0.2 uM measured after 48 hrs by Annexin V-FITC/propidium iodide staining based flow cytometry (reference value: 0.37 %); format: functional
A2058 [28] = experiment: Induction of apoptosis in human A2058 cells assessed as necrotic cells at 1 uM measured after 48 hrs by Annexin V-FITC/propidium iodide staining based flow cytometry (reference value: 0.37 %); format: functional
CDK6/cyclin D3 = CDK6/cyclin D3 (Homo sapiens, UniProt Q00534); experiment: Inhibition of CDK6/cyclin D3 (unknown origin) using FAM-labeled peptide and ATP as substrate preincubated for 10 mins followed by substrate addition by mobility shift assay; format: protein-complex assay
In short: as §4

A2058 [29] = experiment: Induction of apoptosis in human A2058 cells assessed as early apoptotic cells at 0.2 uM measured after 48 hrs by Annexin V-FITC/propidium iodide staining based flow cytometry (reference value: 3.13 %); format: functional

Cyclin-dependent kinase 1/cyclin B1, sequence (P06493 whole entry): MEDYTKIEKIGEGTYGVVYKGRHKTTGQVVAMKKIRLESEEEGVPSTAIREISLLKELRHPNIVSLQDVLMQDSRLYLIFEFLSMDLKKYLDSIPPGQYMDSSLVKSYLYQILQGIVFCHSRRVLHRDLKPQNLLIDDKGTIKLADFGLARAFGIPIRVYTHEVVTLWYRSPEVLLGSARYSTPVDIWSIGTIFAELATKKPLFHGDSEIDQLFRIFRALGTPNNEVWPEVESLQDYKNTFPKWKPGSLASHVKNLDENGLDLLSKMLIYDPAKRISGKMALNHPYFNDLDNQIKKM
Cyclin-dependent kinase 1/cyclin B1, sequence (P14635 whole entry, further chain): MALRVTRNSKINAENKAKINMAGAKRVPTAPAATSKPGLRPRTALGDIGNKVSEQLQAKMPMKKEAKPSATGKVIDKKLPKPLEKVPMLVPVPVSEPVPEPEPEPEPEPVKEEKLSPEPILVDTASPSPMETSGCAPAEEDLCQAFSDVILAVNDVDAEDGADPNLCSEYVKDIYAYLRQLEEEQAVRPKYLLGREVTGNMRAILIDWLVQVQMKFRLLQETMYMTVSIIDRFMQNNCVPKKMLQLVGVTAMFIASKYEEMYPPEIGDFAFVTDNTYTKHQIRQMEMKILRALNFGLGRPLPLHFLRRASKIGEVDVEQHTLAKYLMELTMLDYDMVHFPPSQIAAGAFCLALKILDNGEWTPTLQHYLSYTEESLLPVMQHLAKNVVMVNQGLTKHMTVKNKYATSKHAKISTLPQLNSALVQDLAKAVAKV
CDK3/Cyclin E, sequence (P24864 whole entry): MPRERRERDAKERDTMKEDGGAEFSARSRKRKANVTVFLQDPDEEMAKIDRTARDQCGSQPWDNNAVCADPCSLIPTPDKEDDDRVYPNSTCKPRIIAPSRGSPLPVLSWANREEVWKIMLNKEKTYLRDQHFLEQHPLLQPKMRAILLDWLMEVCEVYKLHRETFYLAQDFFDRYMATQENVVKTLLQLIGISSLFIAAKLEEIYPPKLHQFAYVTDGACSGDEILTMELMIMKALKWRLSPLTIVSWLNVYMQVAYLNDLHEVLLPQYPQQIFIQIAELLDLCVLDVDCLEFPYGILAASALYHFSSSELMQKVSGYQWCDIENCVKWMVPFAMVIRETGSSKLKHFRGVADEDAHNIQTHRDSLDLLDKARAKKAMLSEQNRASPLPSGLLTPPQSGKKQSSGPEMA
CDK3/Cyclin E, sequence (Q00526 whole entry): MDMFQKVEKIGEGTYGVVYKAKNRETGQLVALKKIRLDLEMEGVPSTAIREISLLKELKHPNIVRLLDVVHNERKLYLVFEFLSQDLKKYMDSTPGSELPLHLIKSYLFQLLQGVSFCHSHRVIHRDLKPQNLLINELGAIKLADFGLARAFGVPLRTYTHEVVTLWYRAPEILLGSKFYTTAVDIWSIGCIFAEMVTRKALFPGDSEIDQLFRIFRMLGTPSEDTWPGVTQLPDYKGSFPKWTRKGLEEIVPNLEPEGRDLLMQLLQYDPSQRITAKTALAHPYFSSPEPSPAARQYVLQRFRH
CDK4/Cyclin D3, sequence (P11802 whole entry): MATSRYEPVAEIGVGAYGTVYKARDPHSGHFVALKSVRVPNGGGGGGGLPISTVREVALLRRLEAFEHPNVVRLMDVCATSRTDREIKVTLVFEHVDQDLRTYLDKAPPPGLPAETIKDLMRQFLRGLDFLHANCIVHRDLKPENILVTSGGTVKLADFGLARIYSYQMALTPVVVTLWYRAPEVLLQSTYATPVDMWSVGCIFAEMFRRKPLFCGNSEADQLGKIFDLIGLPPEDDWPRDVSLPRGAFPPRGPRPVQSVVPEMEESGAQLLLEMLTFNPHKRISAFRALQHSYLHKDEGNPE
CDK4/Cyclin D3, sequence (P30281 whole entry, further chain): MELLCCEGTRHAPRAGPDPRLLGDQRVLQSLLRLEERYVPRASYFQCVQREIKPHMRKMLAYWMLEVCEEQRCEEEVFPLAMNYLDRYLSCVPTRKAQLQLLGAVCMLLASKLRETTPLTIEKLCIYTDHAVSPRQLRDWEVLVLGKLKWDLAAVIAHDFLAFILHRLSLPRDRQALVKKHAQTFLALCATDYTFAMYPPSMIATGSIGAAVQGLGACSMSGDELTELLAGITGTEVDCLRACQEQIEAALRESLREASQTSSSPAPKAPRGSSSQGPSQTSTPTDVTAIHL
CDK6/cyclin D3, sequence (P30281 whole entry): as the sequence (P30281 whole entry, further chain) above
CDK6/cyclin D3, sequence (Q00534 whole entry): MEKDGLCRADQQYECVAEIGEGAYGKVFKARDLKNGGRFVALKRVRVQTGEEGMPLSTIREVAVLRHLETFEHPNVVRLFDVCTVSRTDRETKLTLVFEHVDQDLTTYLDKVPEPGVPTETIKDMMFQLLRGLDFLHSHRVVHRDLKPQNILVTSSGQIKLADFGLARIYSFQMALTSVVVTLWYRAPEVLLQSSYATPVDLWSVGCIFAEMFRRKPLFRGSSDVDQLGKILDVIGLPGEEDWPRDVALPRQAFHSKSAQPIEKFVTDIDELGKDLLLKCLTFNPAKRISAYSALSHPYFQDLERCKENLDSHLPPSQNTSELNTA
CDK12/Cyclin K, sequence (O75909 whole entry): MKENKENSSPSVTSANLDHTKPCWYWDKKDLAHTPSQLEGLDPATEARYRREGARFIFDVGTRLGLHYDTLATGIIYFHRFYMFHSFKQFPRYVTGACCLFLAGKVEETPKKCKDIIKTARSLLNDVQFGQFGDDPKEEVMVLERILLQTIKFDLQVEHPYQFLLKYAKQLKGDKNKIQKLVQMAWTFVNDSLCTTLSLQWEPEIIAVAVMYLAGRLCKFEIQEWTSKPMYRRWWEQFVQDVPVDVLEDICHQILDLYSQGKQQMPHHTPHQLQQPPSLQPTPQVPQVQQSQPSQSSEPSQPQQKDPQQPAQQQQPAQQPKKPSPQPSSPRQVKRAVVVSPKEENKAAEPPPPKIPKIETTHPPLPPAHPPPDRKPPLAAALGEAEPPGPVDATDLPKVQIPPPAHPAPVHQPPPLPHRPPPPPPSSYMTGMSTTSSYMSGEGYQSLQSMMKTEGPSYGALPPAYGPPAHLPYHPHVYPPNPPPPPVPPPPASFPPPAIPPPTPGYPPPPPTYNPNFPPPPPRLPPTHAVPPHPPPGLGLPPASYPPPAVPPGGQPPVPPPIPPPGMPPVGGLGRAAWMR
CDK12/Cyclin K, sequence (Q9NYV4 whole entry): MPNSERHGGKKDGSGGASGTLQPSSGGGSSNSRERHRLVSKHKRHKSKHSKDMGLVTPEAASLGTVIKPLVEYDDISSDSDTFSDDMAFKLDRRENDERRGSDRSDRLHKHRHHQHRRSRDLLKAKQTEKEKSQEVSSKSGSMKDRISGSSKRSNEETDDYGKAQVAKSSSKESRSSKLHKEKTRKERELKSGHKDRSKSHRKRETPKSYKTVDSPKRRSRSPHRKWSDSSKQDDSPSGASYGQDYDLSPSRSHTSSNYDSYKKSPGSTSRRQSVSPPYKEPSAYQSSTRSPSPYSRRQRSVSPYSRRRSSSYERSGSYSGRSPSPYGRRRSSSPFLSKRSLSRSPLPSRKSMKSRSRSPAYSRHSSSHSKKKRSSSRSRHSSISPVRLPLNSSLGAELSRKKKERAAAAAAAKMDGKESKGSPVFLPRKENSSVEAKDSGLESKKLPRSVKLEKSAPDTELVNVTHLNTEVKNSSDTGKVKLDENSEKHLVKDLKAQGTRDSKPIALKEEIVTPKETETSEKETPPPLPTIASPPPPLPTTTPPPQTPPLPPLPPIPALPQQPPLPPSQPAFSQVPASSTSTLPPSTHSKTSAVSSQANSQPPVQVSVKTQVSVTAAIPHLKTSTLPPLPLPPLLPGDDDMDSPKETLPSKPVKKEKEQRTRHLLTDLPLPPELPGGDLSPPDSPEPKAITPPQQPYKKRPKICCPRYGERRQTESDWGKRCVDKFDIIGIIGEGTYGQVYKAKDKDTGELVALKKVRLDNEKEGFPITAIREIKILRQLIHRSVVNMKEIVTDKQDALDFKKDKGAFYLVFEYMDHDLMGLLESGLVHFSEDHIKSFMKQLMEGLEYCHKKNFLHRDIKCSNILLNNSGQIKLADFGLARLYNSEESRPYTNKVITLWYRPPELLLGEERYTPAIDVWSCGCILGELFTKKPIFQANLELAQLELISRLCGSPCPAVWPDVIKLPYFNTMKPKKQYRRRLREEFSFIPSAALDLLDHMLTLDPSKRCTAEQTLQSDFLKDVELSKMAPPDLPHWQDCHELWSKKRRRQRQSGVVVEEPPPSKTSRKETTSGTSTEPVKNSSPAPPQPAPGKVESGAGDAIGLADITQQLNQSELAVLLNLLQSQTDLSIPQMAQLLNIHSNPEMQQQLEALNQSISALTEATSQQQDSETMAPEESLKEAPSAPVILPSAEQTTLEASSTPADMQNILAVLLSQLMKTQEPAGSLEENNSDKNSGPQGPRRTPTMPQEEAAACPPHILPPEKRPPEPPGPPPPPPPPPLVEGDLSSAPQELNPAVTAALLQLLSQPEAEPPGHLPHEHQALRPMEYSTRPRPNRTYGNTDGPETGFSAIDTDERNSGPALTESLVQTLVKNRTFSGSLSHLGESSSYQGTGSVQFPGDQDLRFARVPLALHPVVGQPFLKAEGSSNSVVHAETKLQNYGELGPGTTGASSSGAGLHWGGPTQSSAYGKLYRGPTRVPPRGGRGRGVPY

Compound: NS(=O)(=O)c1ccc(Nc2nc(-c3cccc(-c4ccccc4)c3)c3nc[nH]c3n2)cc1
IC50 [1]: > 200000 nM
IC50 (CDK2/Cyclin A2): 543 nM
IC50 (A2058 [2]): > 100000 nM

Compound: NC(=O)c1ccc(-c2ccc(F)c(C(=O)Nc3c[nH]nc3C(=O)Nc3ccc(F)cc3)c2F)cn1
Activity (A2058 [3]): Dose-dependent effect
inhibition [4]: Tde
Activity (A2058 [5]): 21.76%
Activity (A2058 [6]): 39.82%
IC50 [1]: 1020 nM
Activity (A2058 [7]): 41.44%
Activity (A2058 [8]): 28.6%
inhibition [9]: Tde
IC50 (CDK4/Cyclin D3): 3480 nM
viability at 0.2 µM (A2058 [10]): 87.3%
Activity (A2058 [11]): 14.6%
IC50 (CDK12/Cyclin K): > 18000 nM
Activity (A2058 [12]): 21.7%
Activity (A2058 [13]): 48.05%
Activity (A2058 [14]): 41.35%
inhibition [15]: Active
Activity (A2058 [16]): 8.32%
IC50 (CDK2/Cyclin A2): 58 nM
IC50 (CDK7/Cyclin H/MNAT1): > 18000 nM
inhibition [17]: Active
inhibition [18]: Dose-dependent effect
IC50 (CDK3/Cyclin E): 113 nM
inhibition at 96 h, 100 µM [19]: 32.5%
IC50 (A2058 [2]): 295 nM
Activity (A2058 [20]): 36.89%
viability at 1 µM (A2058 [21]): 23.7%
Activity (A2058 [22]): 4.75%
Activity (A2058 [23]): 40%
IC50 (CDK9/cyclin T1): 1120 nM
IC50 (MRC5): 54800 nM
Activity (A2058 [24]): Dose-dependent effect
inhibition [25]: Dose-dependent effect
viability at 0.4 µM (A2058 [26]): 55.1%
IC50 (MV4-11): 252 nM
Activity (A2058 [27]): 3.41%
Activity (A2058 [28]): 7.66%
IC50 (CDK6/cyclin D3): > 18000 nM
Activity (A2058 [29]): 4.52%

Compound: O=C(Nc1ccc(F)cc1)c1n[nH]cc1NC(=O)c1c(F)cccc1F
IC50 [1]: 14 nM
IC50 (A2058 [2]): 1010 nM

Further compounds by falling IC50 [1], results first:

IC50 [1]: 306 nM
IC50 (CDK2/Cyclin A2): 40 nM
Compound: O=C(Nc1ccc(F)cc1)c1n[nH]cc1NC(=O)c1c(F)ccc(-c2cccnc2)c1F
IC50 (A2058 [2]): 2940 nM

IC50 [1]: 69 nM
IC50 (CDK2/Cyclin A2): 8 nM
Compound: NC(=O)c1cccc(-c2ccc(F)c(C(=O)Nc3c[nH]nc3C(=O)Nc3ccc(F)cc3)c2F)c1
IC50 (A2058 [2]): 1990 nM
